Test results published in paper PMC10824694 (Blood Advances, 2023).

Key:
[1] = test system: MDA-MB-231/ATCC; experiment: cells; format: cell-based; details: Homo sapiens, MDA-MB-231, 72 h
[2] = test system: SR; experiment: cells; format: cell-based; details: Homo sapiens, 72 h
[3] = test system: RPMI-8226; experiment: cells; format: cell-based; details: Homo sapiens, RPMI-8226, 72 h
[4] = test system: COLO 205; experiment: cells; format: cell-based; details: Homo sapiens, COLO 205, 72 h
[5] = test system: Panc1; experiment: cells; format: cell-based; details: Homo sapiens, PANC-1, 72 h
[6] = test system: H9; experiment: cells; format: cell-based; details: Homo sapiens, H9, 72 h
[7] = test system: A498; experiment: cells; format: cell-based; details: Homo sapiens, A498, 72 h
[8] = test system: SNB-75; experiment: cells; format: cell-based; details: Homo sapiens, SNB-75, 72 h
[9] = test system: OVCAR-4; experiment: cells; format: cell-based; details: Homo sapiens, OVCAR-4, 72 h
[10] = test system: NCI-H23; experiment: cells; format: cell-based; details: Homo sapiens, NCI-H23, 72 h
[11] = test system: HCT-116; experiment: cells; format: cell-based; details: Homo sapiens, HCT-116, 72 h
[12] = test system: EKVX; experiment: cells; format: cell-based; details: Homo sapiens, 72 h
[13] = test system: SF-295; experiment: cells; format: cell-based; details: Homo sapiens, SF-295, 72 h
[14] = test system: KM12; experiment: cells; format: cell-based; details: Homo sapiens, KM12, 72 h
[15] = test system: PC-3; experiment: cells; format: cell-based; details: Homo sapiens, PC-3, 72 h
[16] = test system: CaPan2; experiment: cells; format: cell-based; details: Homo sapiens, Capan-2, 72 h
[17] = test system: H9-derived xenografted tumors; experiment: H9 xenograft T-cell lymphoma model in NSG mice; format: in vivo, mouse; details: oral gavage daily 14 days, BBM 50 mg/kg, PA4 5-15 mg/kg per day
Method in brief: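 Female 8-week-old NSG mice received 5×10^6 H9 cells in PBS subcutaneously in the right flank. At a tumour volume of ~30 mm³ (day 16), mice were randomised into 5 groups (n = 5 each): PBS 100 μL, or test compound in PBS, given daily by oral gavage for 14 days. Body weight and tumours were measured 3 times weekly. Mice were euthanised on day 30.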

[18] = test system: 371-kinase panel; experiment: Kinome screening, HotSpot assay platform; format: biochemical; details: 10 μM, panel of 371 kinases
Method in brief: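 The HotSpot platform was run against a 371-kinase panel with test compounds at 1 µM and 10 µM. A hit was a kinase whose activity was inhibited by ≥50%.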

[19] = test system: HL-60(TB); experiment: cells; format: cell-based; details: Homo sapiens, HL-60, 72 h
[20] = test system: SK-MEL-5; experiment: cells; format: cell-based; details: Homo sapiens, SK-MEL-5, 72 h
[21] = test system: MOLT-4; experiment: cells; format: cell-based; details: Homo sapiens, MOLT-4, 72 h
[22] = test system: SW-620; experiment: cells; format: cell-based; details: Homo sapiens, SW-620, 72 h
[23] = test system: RXF 393; experiment: cells; format: cell-based; details: Homo sapiens, RXF 393, 72 h
[24] = test system: OVCAR-3; experiment: cells; format: cell-based; details: Homo sapiens, OVCAR-3, 72 h
[25] = test system: BxPC3; experiment: cells; format: cell-based; details: Homo sapiens, BXPC-3, 72 h
[26] = test system: SNB-19; experiment: cells; format: cell-based; details: Homo sapiens, SNB-19, 72 h
[27] = test system: HOP-92; experiment: cells; format: cell-based; details: Homo sapiens, HOP-92, 72 h
[28] = test system: HOP-62; experiment: cells; format: cell-based; details: Homo sapiens, HOP-62, 72 h
[29] = test system: Rael; experiment: cells; format: cell-based; details: Homo sapiens, 72 h
[30] = test system: BT-549; experiment: cells; format: cell-based; details: Homo sapiens, BT-549, 72 h
[31] = Mouse pharmacokinetics study; format: in vivo
Method in brief: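 Plasma concentration–time profiles were obtained after each route. Absolute oral bioavailability was calculated from the IV and oral data.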

[32] = test system: HT29; experiment: cells; format: cell-based; details: Homo sapiens, HT-29, 72 h
[33] = test system: TK-10; experiment: cells; format: cell-based; details: Homo sapiens, TK-10, 72 h
[34] = test system: MDA-MB-435; experiment: cells; format: cell-based; details: Homo sapiens, MDA-MB-435, 72 h
[35] = test system: SN12C; experiment: cells; format: cell-based; details: Homo sapiens, 72 h
[36] = test system: Mutu; experiment: cells; format: cell-based; details: Homo sapiens, 72 h
[37] = test system: OVCAR-5; experiment: cells; format: cell-based; details: Homo sapiens, OVCAR-5, 72 h
[38] = test system: MDA-MB-468; experiment: cells; format: cell-based; details: Homo sapiens, MDA-MB-468, 72 h
[39] = test system: NCI-H460; experiment: cells; format: cell-based; details: Homo sapiens, NCI-H460, 72 h
[40] = test system: UACC-62; experiment: cells; format: cell-based; details: Homo sapiens, UACC-62, 72 h
[41] = test system: OVCAR-8; experiment: cells; format: cell-based; details: Homo sapiens, OVCAR-8, 72 h
[42] = test system: HCC-2998; experiment: cells; format: cell-based; details: Homo sapiens, HCC 2998, 72 h
[43] = test system: MCF7; experiment: cells; format: cell-based; details: Homo sapiens, MCF7, 72 h
[44] = test system: FG; experiment: cells; format: cell-based; details: Homo sapiens, 72 h
[45] = test system: SF-539; experiment: cells; format: cell-based; details: Homo sapiens, SF-539, 72 h
[46] = test system: U251; experiment: cells; format: cell-based; details: Homo sapiens, U-251, 72 h
[47] = test system: JB6; experiment: cells; format: cell-based; details: Homo sapiens, JB6, 72 h
[48] = test system: MALME-3M; experiment: cells; format: cell-based; details: Homo sapiens, 72 h
[49] = test system: CCRF-CEM; experiment: cells; format: cell-based; details: Homo sapiens, 72 h
[50] = target: T1, CAMKIIγ (Homo sapiens, UniProt Q13555); experiment: nano-DSF assay with purified CAMKIIγ protein; format: binding; details: in words
Target sequence in this assay (Q13555 14-272 limits assumed): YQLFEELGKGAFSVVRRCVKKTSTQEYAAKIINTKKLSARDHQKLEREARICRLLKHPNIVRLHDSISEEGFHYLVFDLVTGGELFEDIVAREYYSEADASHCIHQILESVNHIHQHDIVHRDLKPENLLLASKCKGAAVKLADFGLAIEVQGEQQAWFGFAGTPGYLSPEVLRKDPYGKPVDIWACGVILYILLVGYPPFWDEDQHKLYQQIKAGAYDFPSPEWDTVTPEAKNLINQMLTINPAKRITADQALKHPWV

[51] = test system: NCI-H322M; experiment: cells; format: cell-based; details: Homo sapiens, 72 h
[52] = test system: M14; experiment: cells; format: cell-based; details: Homo sapiens, M14, 72 h
[53] = test system: SK-MEL-2; experiment: cells; format: cell-based; details: Homo sapiens, SK-MEL-2, 72 h
[54] = test system: A549/ATCC; experiment: cells; format: cell-based; details: Homo sapiens, A549, 72 h
[55] = test system: HS 578T; experiment: cells; format: cell-based; details: Homo sapiens, 72 h
[56] = test system: SK-OV-3; experiment: cells; format: cell-based; details: Homo sapiens, SK-OV-3, 72 h
[57] = test system: NCI-H522; experiment: cells; format: cell-based; details: Homo sapiens, NCI-H522, 72 h
[58] = test system: NCI/ADR-RES; experiment: cells; format: cell-based; details: Homo sapiens, 72 h
[59] = test system: ACHN; experiment: cells; format: cell-based; details: Homo sapiens, 72 h
[60] = test system: UACC-257; experiment: cells; format: cell-based; details: Homo sapiens, UACC-257, 72 h
[61] = test system: UO-31; experiment: cells; format: cell-based; details: Homo sapiens, UO-31, 72 h
[62] = test system: LOX IMVI; experiment: cells; format: cell-based; details: Homo sapiens, 72 h
[63] = test system: T-47D; experiment: cells; format: cell-based; details: Homo sapiens, T47D, 72 h
[64] = test system: SK-MEL-28; experiment: cells; format: cell-based; details: Homo sapiens, SK-MEL-28, 72 h
[65] = target: T1, CAMKIIγ; experiment: Cellular thermal shift assay; format: cell-based; details: H9 cells, 5 μM, 1 hour; vs DMSO
Target sequence in this assay (Q13555 whole entry): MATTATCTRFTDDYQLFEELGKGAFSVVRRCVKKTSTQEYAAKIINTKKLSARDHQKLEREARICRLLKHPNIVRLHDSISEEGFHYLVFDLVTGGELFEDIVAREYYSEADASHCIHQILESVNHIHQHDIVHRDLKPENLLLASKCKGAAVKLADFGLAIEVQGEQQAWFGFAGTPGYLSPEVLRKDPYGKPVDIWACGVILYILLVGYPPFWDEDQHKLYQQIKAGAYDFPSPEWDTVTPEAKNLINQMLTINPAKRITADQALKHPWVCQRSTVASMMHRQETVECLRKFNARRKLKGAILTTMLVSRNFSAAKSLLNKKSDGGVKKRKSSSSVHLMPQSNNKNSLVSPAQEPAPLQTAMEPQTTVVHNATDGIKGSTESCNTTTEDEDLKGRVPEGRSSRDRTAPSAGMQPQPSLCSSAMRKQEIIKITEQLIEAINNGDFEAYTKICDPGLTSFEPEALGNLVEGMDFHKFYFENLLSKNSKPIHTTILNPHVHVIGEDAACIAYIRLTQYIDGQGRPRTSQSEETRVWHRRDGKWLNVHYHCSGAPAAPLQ

[66] = test system: NCI-H226; experiment: cells; format: cell-based; details: Homo sapiens, NCI-H226, 72 h
[67] = test system: 786-0; experiment: cells; format: cell-based; details: Homo sapiens, 786-0, 72 h
[68] = test system: DHL6; experiment: cells; format: cell-based; details: Homo sapiens, 72 h
[69] = test system: Namalwa; experiment: cells; format: cell-based; details: Homo sapiens, 72 h
[70] = test system: K-562; experiment: cells; format: cell-based; details: Homo sapiens, K562, 72 h
[71] = test system: HCT-15; experiment: cells; format: cell-based; details: Homo sapiens, HCT-15, 72 h
[72] = test system: CAKI-1; experiment: cells; format: cell-based; details: Homo sapiens, CAKI-1, 72 h
[73] = test system: DU-145; experiment: cells; format: cell-based; details: Homo sapiens, DU-145, 72 h
[74] = test system: SF-268; experiment: cells; format: cell-based; details: Homo sapiens, SF-268, 72 h

COc1cc2c3cc1Oc1c(OC)c(OC)cc4c1[C@@H](Cc1ccc(O)c(c1)Oc1ccc(cc1)C[C@@H]3N(C)CC2)N(C)CC4 [BBM, berbamine]
IC50 [1]: 14.2 µM
IC50 [2]: 5.14 µM
IC50 [3]: 7.83 µM
IC50 [4]: 16 µM
IC50 [5]: 24.8 µM
IC50 [6]: 4.67 µM
IC50 [7]: 6.97 µM
IC50 [8]: 17.6 µM
IC50 [9]: 15.1 µM
IC50 [10]: 14.9 µM
IC50 [11]: 10.2 µM
IC50 [12]: 6.38 µM
IC50 [13]: 13.3 µM
IC50 [14]: 17.3 µM
IC50 [15]: 7.94 µM
IC50 [16]: 59.1 µM
body weight [17]: did not reduce body weight
number of kinases whose activity was reduced by >50% [18]: none
IC50 [19]: 5.98 µM
IC50 [20]: 9.9 µM
IC50 [21]: 10.7 µM
IC50 [22]: 12.4 µM
IC50 [23]: 16.9 µM
IC50 [24]: 12.3 µM
IC50 [25]: 31.9 µM
IC50 [26]: 16.2 µM
IC50 [27]: 12.7 µM
IC50 [28]: 23.8 µM
IC50 [29]: 5.87 µM
IC50 [30]: 8.64 µM
time detected in blood after oral administration ([31]; male Institute of Cancer Research mice): 5 min
area under the curve ([31]; male Institute of Cancer Research mice, plasma): 8478 ± 1150
bioavailability ([31]; male, ICR (Institute of Cancer Research), mouse, plasma, po): 44.8%
IC50 [32]: 6.56 µM
IC50 [33]: 35.8 µM
IC50 [34]: 13.5 µM
IC50 [35]: 41.8 µM
IC50 [36]: 4.64 µM
IC50 [37]: 9.88 µM
IC50 [38]: 10.4 µM
IC50 [39]: 20.5 µM
IC50 [40]: 19.2 µM
IC50 [41]: 14.6 µM
IC50 [42]: 5.61 µM
IC50 [43]: 9.93 µM
IC50 [44]: 32.6 µM
IC50 [45]: 5.25 µM
IC50 [46]: 10.7 µM
IC50 [47]: 2.12 µM
IC50 [48]: 9.82 µM
IC50 [49]: 11.4 µM
change of melting temperature of CAMKIIγ protein [50]: did not significantly change the melting temperature
IC50 [51]: 20 µM
IC50 [52]: 13.1 µM
IC50 [53]: 16 µM
IC50 [54]: 18.7 µM
IC50 [55]: 12.4 µM
IC50 [56]: 13.4 µM
IC50 [57]: 21.3 µM
IC50 [58]: 24.8 µM
IC50 [59]: 20.8 µM
IC50 [60]: 6.5 µM
IC50 [61]: 9.61 µM
IC50 [62]: 23 µM
IC50 [63]: 15.7 µM
IC50 [64]: 15.4 µM
CAMKIIγ degradation temperature (CETSA) [65]: did not shift the degradation temperature
IC50 [66]: 34.6 µM
IC50 [67]: 8.48 µM
IC50 [68]: 15.9 µM
IC50 [69]: 20.7 µM
IC50 [70]: 5.11 µM
IC50 [71]: 11 µM
IC50 [72]: 14.2 µM
IC50 [73]: 27.7 µM
IC50 [74]: 13.8 µM
